These results are taken from ChEMBL document CHEMBL4840330, “Secoiridoids from Dogwood (Cornus officinalis) Potentiate Progesterone Signaling” (J Nat Prod, 2021).

Test [1] deals with T1, Progesterone receptor (Homo sapiens) (UniProt P06401).
T1 sequence (whole entry): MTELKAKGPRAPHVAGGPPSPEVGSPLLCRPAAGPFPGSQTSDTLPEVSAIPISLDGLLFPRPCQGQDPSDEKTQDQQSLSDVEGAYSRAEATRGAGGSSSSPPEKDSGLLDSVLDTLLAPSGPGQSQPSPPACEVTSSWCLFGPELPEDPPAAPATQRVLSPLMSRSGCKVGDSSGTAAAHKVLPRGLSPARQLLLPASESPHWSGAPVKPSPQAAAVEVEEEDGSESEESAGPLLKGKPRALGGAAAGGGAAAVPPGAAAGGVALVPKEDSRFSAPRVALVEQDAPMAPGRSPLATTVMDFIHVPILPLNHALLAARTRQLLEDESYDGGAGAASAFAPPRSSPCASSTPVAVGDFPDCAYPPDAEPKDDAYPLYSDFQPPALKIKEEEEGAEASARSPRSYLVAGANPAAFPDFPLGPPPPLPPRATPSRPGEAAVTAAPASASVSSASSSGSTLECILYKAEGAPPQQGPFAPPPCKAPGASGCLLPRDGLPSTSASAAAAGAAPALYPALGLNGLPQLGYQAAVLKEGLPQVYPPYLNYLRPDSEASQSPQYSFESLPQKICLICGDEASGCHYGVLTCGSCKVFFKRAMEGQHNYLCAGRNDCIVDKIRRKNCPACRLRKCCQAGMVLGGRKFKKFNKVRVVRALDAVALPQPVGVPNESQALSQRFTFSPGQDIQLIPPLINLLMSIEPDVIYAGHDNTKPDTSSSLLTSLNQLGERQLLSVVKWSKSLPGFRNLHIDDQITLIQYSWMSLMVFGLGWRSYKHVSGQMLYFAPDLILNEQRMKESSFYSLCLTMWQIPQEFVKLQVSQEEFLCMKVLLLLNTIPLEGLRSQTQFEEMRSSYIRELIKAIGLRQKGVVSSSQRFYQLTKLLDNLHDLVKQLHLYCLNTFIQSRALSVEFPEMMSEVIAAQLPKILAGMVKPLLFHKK
Kind of test: Potentiation of progesterone receptor B in progesterone-stimulated human Ishikawa cells assessed as induction of PRE/Luc transcriptional activity at 10 uM measured after 24 hrs by luciferase reporter gene assay relative to control. The method in brief:
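Ishikawa cells stably expressing PR-B co-treated with 1 nM progesterone plus test agent at 10 μM; PRE-luciferase reporter activity compared with 1 nM progesterone alone; n≥3; mean ± SEM, significance by p-value thresholds.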
(In a reporter assay the amount or activity of a reporter protein is the signal.)

Test [2] concerns the target T1, Progesterone receptor (Homo sapiens). Kind of test: Induction of progesterone receptor B in human Ishikawa cells assessed as induction of PRE/Luc transcriptional activity at 10 uM measured after 24 hrs by luciferase reporter gene assay. It counts as cell-based. The method in brief:
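Ishikawa cells stably expressing PR-B; test agent alone at 10 μM; PRE-driven luciferase reporter read-out; n≥3; mean ± SEM.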

The structures appear in SMILES notation. Calls of active or inactive are those of the source.

For the compound `C=C[C@H]1[C@H](O[C@@H]2O[C@H](CO)[C@@H](O)[C@H](O)[C@H]2O)OC=C(C(=O)OC)[C@H]1CCOC(=O)c1cc(O)c(O)c(O)c1`, in test [1] (filed as activator), the Activity came to 43%. Besides, the outcome in test [2] was inactive.
In the case of `C=C[C@H]1[C@H](O[C@@H]2O[C@H](CO)[C@@H](O)[C@H](O)[C@H]2O)OC=C2C(=O)OCC[C@H]21`, in test [2], the outcome was inactive.
`C=C[C@H]1C(O[C@@H]2O[C@H](CO)[C@@H](O)[C@H](O)[C@H]2O)OC=C(C(=O)O)[C@H]1CC(=O)O` (stereo partly specified): in test [2], the result was inactive.
For the compound `COC(=O)C1=CO[C@@H](O[C@@H]2O[C@H](CO)[C@@H](O)[C@H](O)[C@H]2O)[C@@H]2[C@H](C)O[C@@H](OC)C[C@H]12`, the Activity in test [1] came to 18%. In test [2], the outcome was inactive.
With `COC(=O)C1=CO[C@@H](O[C@@H]2O[C@H](CO)[C@@H](O)[C@H](O)[C@H]2O)[C@@H]2[C@H](C)O[C@H](OC)C[C@H]12`, the Activity in test [1] came to 29%. In test [2], the outcome was inactive.
For the compound `C=C[C@H]1C(O[C@@H]2O[C@H](CO)[C@@H](O)[C@H](O)[C@H]2O)OC=C(C(=O)OC)[C@H]1CC(=O)O` (stereo partly specified), the result in test [2] was inactive.
Regarding `C=C[C@H]1[C@H](O[C@@H]2O[C@H](CO)[C@@H](O)[C@H](O)[C@H]2O)OC=C(C(=O)O)[C@H]1CCOC(=O)c1cc(O)c(O)c(O)c1`, the Activity in test [1] (filed as activator) came out at 42%. In addition, the outcome in test [2] was inactive.
